Sampled rows, rich in hits. Any-hit rate of the full collection: about 2.4%.
TDP2 absorb: TDP2 (human) inhibition, absorbance primary screen; O95551; recombinant TDP2, T5PNP hydrolysis, p-nitrophenol absorbance 415 nm; inhibition, % at 12.8 µM; 370,000 compounds, 0.34% hits;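 active means inhibition above the mean of all tested compounds plus 3 SD, set per campaign, cut at about 25% in these data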
Target sequence (O95551 whole entry, looked up): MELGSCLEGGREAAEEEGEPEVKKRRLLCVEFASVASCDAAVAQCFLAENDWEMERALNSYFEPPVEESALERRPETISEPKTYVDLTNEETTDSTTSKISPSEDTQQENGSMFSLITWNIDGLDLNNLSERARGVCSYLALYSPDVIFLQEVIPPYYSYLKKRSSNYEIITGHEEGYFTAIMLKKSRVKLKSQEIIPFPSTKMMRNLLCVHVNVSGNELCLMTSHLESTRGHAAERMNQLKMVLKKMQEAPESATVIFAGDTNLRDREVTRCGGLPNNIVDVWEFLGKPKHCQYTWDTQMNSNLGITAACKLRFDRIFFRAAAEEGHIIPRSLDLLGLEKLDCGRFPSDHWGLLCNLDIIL
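Test system: human TDP2 enzyme; Input: 120 nM TDP2 per well; Buffer or medium: Mg2+-containing Tris-HCl buffer, pH 7.5; Reagent: 5 mM T5PNP; Dosing: 12.8 µM single point, 1% DMSO; Incubation: reaction 2 h, 37 °C; Detection: p-Nitrophenol epi absorbance; Read-out: % inhibition relative to enzyme-containing and enzyme-free wells; Replicates: single well per compound.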
TCR-CD3 inh: inhibitors of human TCR-CD3 interaction | AID 651800 | TAMRA-labeled TCR probe fluorescence, biochemical | inhibition, % at 9.4 µM | 360,000 compounds, 0.37% hits; in the data active means inhibition above about 19%;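 further: recombinant mutant TCR 2C K166C tagged with TAMRA read by polarization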
PAD4 inh: PAD4 (human) enzyme inhibition; recombinant PAD4, RCA probe fluorescence polarization; inhibition, % at 6.36 µM; 330,000 compounds, 0.41% hits;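 active means percent inhibition above a cutoff equal to the mean of all tested compounds plus 3 SD, cut at about 15% in these data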
SIAE inh: blocks human sialic acid acetylesterase | Q9HAT2 | SIAE FP-Rh probe binding, fluorescence polarization | inhibition, % at 9.66 µM | 370,000 compounds, 0.69% hits | AID 1053197;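 active means inhibition above a cutoff: mean of compounds within the control limits plus 3 SD of those, cut at about 17% in these data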
Apaf1 inhib: inhibitors of human Apaf-1 apoptosome. O14727. reconstituted apoptosome caspase-3 activity, DEVD-Rh110 fluorescence. inhibition, % at 20 µM. 330,000 compounds, 0.71% hits; active means inhibition of at least 40% at 20 µM
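Material: reconstituted apoptosome with Apaf-1, cytochrome c, caspase-9, procaspase-3, dATP; medium: pH 7.5 Hepes buffer with CHAPS, BSA, DTT; also added: cytochrome c and DEVD-Rh110 substrate; timing: 30 min plus 50 min, RT; signal: Rh110 fluorescence intensity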
GSTO1 inh: counter-screen for RBBP9 inhibitors: inhibitors of human GSTO1. 300,000 compounds, 1.1% hits. recombinant GSTO1, activity-based probe fluorescence polarization. inhibition, % at 5.96 µM. P78417;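 active means inhibition above the campaign mean inhibition plus 3 SD, cut at about 35% in these data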
Target sequence (P78417 whole entry, looked up): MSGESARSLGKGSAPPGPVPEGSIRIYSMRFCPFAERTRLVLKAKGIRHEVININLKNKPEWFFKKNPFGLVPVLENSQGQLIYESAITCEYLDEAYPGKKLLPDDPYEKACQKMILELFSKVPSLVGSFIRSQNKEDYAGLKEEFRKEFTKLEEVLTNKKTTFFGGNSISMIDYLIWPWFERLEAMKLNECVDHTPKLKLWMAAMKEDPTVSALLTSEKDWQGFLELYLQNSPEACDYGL
TDP2 inh conf: human TDP2 inhibition, confirmation. shares compounds with TDP2 absorb. recombinant human TDP2, absorbance read-out. inhibition, % at 12.8 µM. 1,100 compounds, 22% hits. AID 743263; in the data active means inhibition above about 25%
A number is an active result; . = inactive; / = no result given.

SMILES	TDP2 absorb	TCR-CD3 inh	PAD4 inh	SIAE inh	Apaf1 inhib	GSTO1 inh	TDP2 inh conf
CCOc1ccc2[nH]c3nc(SCC(=O)OC(C)C)nnc3c2c1	25	.	.	.	.	.	.
CCOc1ccccc1NC(=O)C(NCCN(C)C)c1ccccc1 (stereo not given)	27	.	.	.	.	.	.
CCN(CC)S(=O)(=O)c1ccc2oc(SCC(=O)Nc3cc(C)on3)nc2c1	41	.	.	.	.	.	.
COc1cccc(N2CCN(Cc3cccnc3)CC2)c1	31	.	.	.	.	.	.
O=C(NCc1ccc2c(c1)OCO2)c1ccc(N2CCCC2=O)cc1	.	.	.	.	.	.	/
Cc1cc(C)c(OCCOCCN2CCN(C)CC2)c(Cl)c1	29	.	.	.	.	.	.
COc1cccc2cc(C(=O)N3CCN(C(=O)c4ccco4)CC3)c(=O)oc12	.	.	.	.	.	.	/
COc1cc(/C=N/NC(=S)NC2CC3C=CC2C3)cc(OC)c1OC (stereo not given)	.	.	.	.	.	.	/
Cc1occc1C(=O)N/N=C/c1c(O)ccc2ccccc12	.	.	.	.	.	.	/
N#CC1=C(N)Oc2n[nH]c(-c3cccs3)c2C1c1cccs1 (stereo not given)	29	.	.	.	.	.	.
CN1C(=O)[C@H]2[C@@H](/C=C/c3ccccc3)N3C(=O)CN(Cc4ccccc4)C(=O)[C@@]3(C)[C@H]2C1=O	.	.	.	.	.	.	/
CCCCC(=O)Nc1ccc(NC(=O)C2CC2)cn1	.	.	.	.	.	.	/
O=C(N/N=C/c1c(F)c(F)c(F)c(F)c1F)c1cccc(S(=O)(=O)N2CCOCC2)c1	.	.	.	.	.	.	/
O=C(Cc1ccccc1)NCC(=O)N/N=C/c1ccc(C(=O)O)cc1	.	.	.	.	.	.	/
Cc1cc(NC(=O)CSc2nnc(-c3c[nH]c4ccccc34)n2-c2ccc(Cl)cc2)no1	.	.	.	.	.	.	/
COc1ccc(/C=C/C(=O)c2ccc(OC)cc2OC)c(OC)c1	.	.	.	.	.	.	/
CC(C)(C)C(=O)[C@@H]1[C@@H]2C(=O)N(c3ccc4c(c3)OCCO4)C(=O)[C@@H]2C2c3ccccc3C=CN21 (stereo not given in full)	27	.	.	.	62	.	.
O=C(O)c1ccc(NS(=O)(=O)c2ccc3c(c2)C(=O)c2ccccc2C3=O)cc1	.	.	.	.	.	.	/
CC1=NN(c2ccccc2)C(=O)C1C(=O)c1cc([N+](=O)[O-])cc([N+](=O)[O-])c1 (stereo not given)	47	.	.	.	.	.	.
Cc1ccc(S(=O)(=O)NCc2cccnc2)c(C)c1	.	.	.	.	.	.	/
CC(C)(C)c1ccc(O)c(N=Cc2cc3c(cc2[N+](=O)[O-])OCO3)c1	.	.	.	.	.	.	/
CCCSc1ncc(Cl)c(C(=O)Nc2ccc(S(=O)(=O)N3CC(C)OC(C)C3)cc2)n1 (stereo not given)	.	.	.	.	.	.	/
CCn1nnc(C(=O)O)c1C(=O)O	.	.	.	.	.	.	/
CCC1CCCCN1C(=O)CNCC1CCCO1 (stereo not given)	33	.	.	.	.	.	.
CCOc1ccccc1C(=O)Nc1cccc(-c2ccc3nncn3n2)c1	.	.	.	.	.	.	/
SMILES	TDP2 absorb	TCR-CD3 inh	PAD4 inh	SIAE inh	Apaf1 inhib	GSTO1 inh	TDP2 inh conf
O=c1[nH]c2ccccc2cc1CN(CC1CCCO1)S(=O)(=O)c1ccccc1 (stereo not given)	.	.	.	.	.	.	/
CC#CCCC(=O)N1C=Cc2ccccc2C1C#N (stereo not given)	.	.	.	.	.	.	/
C=CCN1C=C2C(=O)C(C)(OC(=O)c3cccs3)C(=O)C=C2C=C1CCCC(=O)OC (stereo not given)	26	.	.	.	.	.	.
O=C1NC[C@@H](CCCCN2CCN(Cc3ccccc3)C(=O)C2=O)N(CC2CCCCC2)C1=O	.	.	/	.	/	/	/
Nn1cnnc1N/N=C\c1ccc(-c2ccccc2[N+](=O)[O-])o1	66	.	/	.	/	/	39
O=C(NC(=O)c1ccccc1O)c1ccc2c(c1)CCO2	25	.	.	.	.	.	.
CC(=O)N1c2ccc(S(=O)(=O)NCC3CCC(C(=O)N4CCC(C)CC4)CC3)cc2CC1C (stereo not given)	28	.	.	.	.	.	.
CC1CCN(C(=O)Cn2c(SCC(=O)Nc3nccs3)nc3ccccc32)CC1	30	.	.	.	.	.	.
O=S(=O)(c1ccc(-c2ccon2)s1)N1CCCC1	26	.	.	.	.	.	.
O=C(COc1ccccc1Br)NC1CCCC1	.	.	.	.	.	.	/
CC(C)c1ccccc1OCC(=O)NC1CCCc2ccccc21 (stereo not given)	.	.	.	.	.	.	/
O=C(Cc1ccccc1[N+](=O)[O-])NCC1(c2cccc3c2OCO3)OCCO1	27	.	/	.	/	/	.
COc1ccc(CCN=C(N)NS(=O)(=O)c2ccc(C)cc2)cc1	.	.	.	.	.	.	/
O=C(NC1CCCC1)C1CCN(C(=O)c2cc(Cl)ccc2Cl)CC1	26	.	.	.	.	.	.
COc1ccc(C(NC(=O)C2CCN(CCc3ccccc3)CC2)c2ccccn2)cc1 (stereo not given)	.	.	/	.	/	/	/
O=C(CCCN1C(=O)/C(=C\c2ccco2)SC1=S)Nc1ccc(O)cc1C(=O)O	29	.	.	.	.	.	.
CCOc1ccc2nc(SCc3ccc(CC(=O)O)cc3)c(C#N)cc2c1	.	.	.	.	.	.	/
O=C(NCc1nnc(SCC(=O)N2CCCC2)o1)c1ccco1	.	.	.	.	.	.	/
CCOC(=O)c1c(-c2ccc(Cl)cc2)csc1NC(=O)CNCc1ccco1	32	.	.	.	.	.	.
Cc1ccc2c(c1C)-c1c(ccc(C)c1C)C(=O)C2=O	79	.	/	.	/	/	67
Cc1c(C=O)c(C=O)c(C)n1Cc1ccccc1	25	.	.	.	.	.	.
Cc1c(C(c2cc(O)ccc2Cl)c2c(C)n(C)n(-c3ccccc3)c2=O)c(=O)n(-c2ccccc2)n1C	29	.	.	.	/	.	.
C[C@@H]1CN([C@@H](C)CO)C(=O)Cc2cc(NC(=O)Nc3cccc4ccccc34)ccc2O[C@@H]1CN(C)Cc1ccc(C(F)(F)F)cc1	.	.	.	.	.	/	/
COc1ccccc1N=Cc1c(C)[nH]n(-c2ccc(C)cc2C)c1=O	.	.	.	.	.	.	/
Cc1ccc(CN2CCN(c3ccccc3)CC2)o1	26	.	.	.	.	.	.
C[C@@H]1CN([C@H](C)CO)C(=O)c2cc(NC(=O)Nc3ccc(C(F)(F)F)cc3)ccc2O[C@H]1CN(C)C(=O)Nc1ccc(F)cc1	.	.	/	.	/	/	/

Source: PubChem BioAssay (several laboratories)
